In ChEMBL document CHEMBL1138808, “Synthesis and anticancer activity of simplified indenoisoquinoline topoisomerase I inhibitors lacking substituents on the aromatic rings” (2004):

Experiments:
DU-145 = test: Growth inhibitory activity against human prostate DU-145 cell line; format: functional
Method in brief: (§1)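 Growth inhibition in human cancer cell culture. GI50 is the concentration giving 50% growth inhibition. Compounds were tested at concentrations up to […].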

[1] = Growth inhibitory activity against human CNSSF-539 cell line; format: functional; method in brief: as §1
HOP-62 = test: Growth inhibitory activity against human lung HOP-62 cell line; format: functional; method in brief: as §1
SN12C = test: Growth inhibitory activity against human renal SN12C cell line; format: functional; method in brief: as §1
OVCAR-3 = test: Growth inhibitory activity against human ovarian OVCAR-3 cell line; format: functional; method in brief: as §1
[2] = biological target: T1, DNA topoisomerase 1 (Homo sapiens) (UniProt P11387); test: Induction of topoisomerase I mediated DNA cleavage; greater activity than parent compound 1
T1 sequence (whole entry): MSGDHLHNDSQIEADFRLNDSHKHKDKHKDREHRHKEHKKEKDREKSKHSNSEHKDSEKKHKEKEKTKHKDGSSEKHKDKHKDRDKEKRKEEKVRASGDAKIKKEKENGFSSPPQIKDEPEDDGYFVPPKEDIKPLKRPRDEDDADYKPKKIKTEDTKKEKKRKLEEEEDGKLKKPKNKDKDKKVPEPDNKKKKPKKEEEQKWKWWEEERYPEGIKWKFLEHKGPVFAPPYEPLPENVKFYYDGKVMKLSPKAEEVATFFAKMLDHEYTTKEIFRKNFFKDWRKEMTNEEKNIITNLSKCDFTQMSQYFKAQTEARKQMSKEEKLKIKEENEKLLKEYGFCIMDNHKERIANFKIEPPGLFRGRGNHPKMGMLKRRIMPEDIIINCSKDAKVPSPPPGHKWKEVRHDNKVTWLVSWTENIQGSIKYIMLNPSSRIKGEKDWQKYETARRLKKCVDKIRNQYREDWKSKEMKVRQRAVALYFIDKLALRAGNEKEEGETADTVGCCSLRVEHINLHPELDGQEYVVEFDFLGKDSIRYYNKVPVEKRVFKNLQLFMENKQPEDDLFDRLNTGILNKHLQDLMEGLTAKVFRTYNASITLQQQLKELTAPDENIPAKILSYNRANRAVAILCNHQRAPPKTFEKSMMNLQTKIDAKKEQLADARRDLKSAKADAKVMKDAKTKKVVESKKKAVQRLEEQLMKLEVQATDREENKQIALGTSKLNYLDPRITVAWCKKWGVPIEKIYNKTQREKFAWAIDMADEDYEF

UACC-62 = test: Growth inhibitory activity against human melanoma UACC-62 cell line; format: functional; method in brief: as §1
MDA-MB-435 = test: Growth inhibitory activity against human breast MDA-MB-435 cell line; format: functional; method in brief: as §1
HCT-116 = test: Growth inhibitory activity against human colon HCT116 cell line; format: functional; method in brief: as §1
[3] = test system: Panel (Carcinoma cell lines); test: Mean graph mid point for growth inhibition of human cancer cell lines; format: functional; set-up: unit not given here
Method in brief: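 Mean graph midpoint of growth inhibition, taken across all human cancer cell lines successfully tested. Compounds were tested at concentrations up to […], and GI50 is the concentration giving 50% growth inhibition.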

[4] = biological target: T1, DNA topoisomerase 1 (Homo sapiens); test: Induction of topoisomerase I mediated DNA cleavage; weak activity
[5] = biological target: T1, DNA topoisomerase 1 (Homo sapiens); test: Induction of topoisomerase I mediated DNA cleavage; Activity similar to parent compound 1
[6] = biological target: T1, DNA topoisomerase 1 (Homo sapiens); test: Induction of topoisomerase I mediated DNA cleavage; Greater activity than parent compound 1
[7] = biological target: T1, DNA topoisomerase 1 (Homo sapiens); test: Induction of topoisomerase I mediated DNA cleavage; Activity similar to 1 uM camptothecin

| Compound | GI50 (DU-145) | GI50 (OVCAR-3) | DNA cleavage [2] | GI50 (MDA-MB-435) | GI50 (HCT-116) | DNA cleavage [4] | DNA cleavage [5] | DNA cleavage [6] | DNA cleavage [7] | GI50 [1] | GI50 (HOP-62) | GI50 (SN12C) | GI50 (UACC-62) | Mean graph mid point [3] |
| --- | --- | --- | --- | --- | --- | --- | --- | --- | --- | --- | --- | --- | --- | --- |
| COc1cc2c3c(n(CCCN)c(=O)c2cc1OC)-c1cc2c(cc1C3=O)OCO2.Cl |  |  | greater activity than compound 1 |  |  |  |  |  |  | 0.26 µM |  |  |  | 0.16 |
| O=C1c2ccccc2-c2c1c1ccccc1c(=O)n2CCN1CCOCC1 | > 100 µM | 81.3 µM |  | > 100 µM | 36.3 µM |  |  | Greater activity than compound 1 |  | 85.1 µM | > 100 µM | 93.3 µM | 29.5 µM | 67.6 |
| CCn1c2c(c3ccccc3c1=O)C(=O)c1cc3c(cc1-2)OCO3 | > 100 µM | 89.1 µM | greater activity than compound 1 | > 100 µM | 95.5 µM |  |  |  |  | 40.7 µM | 36.3 µM | > 100 µM | 20 µM | 51.3 |
| O=C1c2ccccc2-c2c1c1ccccc1c(=O)n2CCO |  |  |  |  |  |  | Activity similar to parent compound 1 |  |  | 12.2 µM |  |  |  |  |
| O=C1c2ccccc2-c2c1c1ccccc1c(=O)n2CCCn1ccnc1 |  |  |  |  |  |  |  |  | Activity similar to 1 uM camptothecin | 2.34 µM |  |  |  | 1.86 |
| N=C(N)NCCCn1c2c(c3ccccc3c1=O)C(=O)c1ccccc1-2.O=C(O)C(F)(F)F | 7.59 µM | 18.2 µM |  | 25.7 µM | 22.4 µM |  |  | Greater activity than compound 1 |  | 0.37 µM | 0.69 µM | 0.23 µM | 11 µM | 9.77 |

Continued, in another order:

| GI50 (DU-145) | GI50 (OVCAR-3) | DNA cleavage [2] | GI50 (MDA-MB-435) | GI50 (HCT-116) | DNA cleavage [4] | DNA cleavage [5] | DNA cleavage [6] | DNA cleavage [7] | Compound | GI50 [1] | GI50 (HOP-62) | GI50 (SN12C) | GI50 (UACC-62) | Mean graph mid point [3] |
| --- | --- | --- | --- | --- | --- | --- | --- | --- | --- | --- | --- | --- | --- | --- |
| 0.22 µM | 1.38 µM | greater activity than compound 1 | 0.78 µM | 0.18 µM |  |  |  |  | Cl.NCCCn1c2c(c3ccccc3c1=O)C(=O)c1ccccc1-2 | 0.25 µM | 0.2 µM | 0.16 µM | 0.26 µM | 0.32 |
| 3.09 µM | 1.12 µM |  | 1.95 µM | 0.58 µM | Weak activity |  |  |  | O=C1c2ccccc2-c2c1c1ccccc1c(=O)n2CCN1CCNCC1 | 1.99 µM | 1.91 µM | 2.19 µM | 1.38 µM | 1.86 |
| 1.28 µM | 3.85 µM |  | 2.56 µM | 1.12 µM | Weak activity |  |  |  | O=C1c2ccccc2-c2c1c1ccccc1c(=O)n2CCNCCO | 1.65 µM | 1.62 µM | 0.95 µM | 1.42 µM | 1.9 |
| 0.41 µM | 1.78 µM |  | 1.45 µM | 1.58 µM |  | Activity similar to parent compound 1 |  |  | Cl.Cl.O=C1c2ccccc2-c2c1c1ccccc1c(=O)n2CCCNCCCn1ccnc1 | 1.07 µM | 0.41 µM | 2 µM | 6.92 µM | 1 |
| 0.06 µM | 1.45 µM |  | 1.82 µM | 0.68 µM | Weak activity |  |  |  | Cl.NCCCn1c2c(c3ccccc3c1=O)C(=O)c1cc3c(cc1-2)OCO3 | 0.43 µM | 0.28 µM | 0.19 µM | 0.18 µM | 0.25 |
| 7.59 µM | 18.2 µM |  | 25.7 µM | 22.4 µM | Weak activity |  |  |  | O=C1c2cc3c(cc2-c2c1c1ccccc1c(=O)n2CCCBr)OCO3 | 0.37 µM |  | 0.23 µM |  | 9.77 |
